Assay [1] concerns the target T1, Adenosine receptor A2b (Homo sapiens) (UniProt P29275).
T1 sequence (whole entry): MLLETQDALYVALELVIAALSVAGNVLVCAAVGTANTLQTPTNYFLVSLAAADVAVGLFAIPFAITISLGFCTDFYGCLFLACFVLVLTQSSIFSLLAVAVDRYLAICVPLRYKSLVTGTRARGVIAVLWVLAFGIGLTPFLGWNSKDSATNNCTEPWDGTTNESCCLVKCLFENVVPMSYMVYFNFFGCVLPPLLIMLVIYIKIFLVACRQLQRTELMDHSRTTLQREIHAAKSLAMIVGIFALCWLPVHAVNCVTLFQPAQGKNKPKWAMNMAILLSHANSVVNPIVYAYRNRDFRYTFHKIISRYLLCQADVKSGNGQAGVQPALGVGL
The assay can be described thus: Displacement of [3H]DPCPX from human adenosine A2B receptor expressed in HEK293 cells at 0.1 uM. The assay is classed as cell-based. In a few lines: (§1)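 Competition binding at cloned human receptors: [3H]DPCPX for A1 and A2B, [3H]ZM241385 for A2A, [3H]NECA for A3. Screening compounds are reported as % radioligand displacement at one concentration. SEM below 10%.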
A general note: Displacement assays read how much labelled ligand stays bound in the presence of the test substance.

Assay [2] has as its target T2, Adenosine receptor A2a (Homo sapiens, UniProt P29274). In words: Displacement of [3H]ZM-241385 from human adenosine A2A receptor expressed in CHO cells at 0.1 uM. The class given is cell-based. In a few lines: as §1
For a further assay, the target named is T3, Adenosine receptor A1 (Homo sapiens, UniProt P30542).
T3 sequence (P30542 whole entry): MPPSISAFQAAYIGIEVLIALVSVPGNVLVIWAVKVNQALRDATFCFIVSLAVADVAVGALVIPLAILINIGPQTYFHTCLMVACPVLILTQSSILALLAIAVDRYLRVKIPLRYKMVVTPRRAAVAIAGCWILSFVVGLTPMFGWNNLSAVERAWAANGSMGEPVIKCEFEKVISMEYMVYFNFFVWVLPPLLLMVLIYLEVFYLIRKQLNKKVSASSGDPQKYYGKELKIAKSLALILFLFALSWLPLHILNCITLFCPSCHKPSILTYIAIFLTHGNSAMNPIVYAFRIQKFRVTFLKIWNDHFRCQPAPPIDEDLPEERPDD
In words: Displacement of [3H]DPCPX from human adenosine A1 receptor expressed in CHO cells. The class given is cell-based. In outline:
as §1

In assay [3] the target is T2, Adenosine receptor A2a. In words: Displacement of [3H]ZM-241385 from human adenosine A2A receptor expressed in CHO cells. The assay is classed as cell-based. In outline: as §1
The next assay has as its target T4, Adenosine receptor A2b (Homo sapiens, UniProt P29275).
T4 sequence (P29275 whole entry): T1 sequence (whole entry)
In words: Displacement of [3H]DPCPX from human adenosine A2B receptor expressed in HEK293 cells. The assay is classed as cell-based.

The target in a further assay is T5, Adenosine receptor A3 (Homo sapiens, UniProt P0DMS8).
T5 sequence (P0DMS8 whole entry): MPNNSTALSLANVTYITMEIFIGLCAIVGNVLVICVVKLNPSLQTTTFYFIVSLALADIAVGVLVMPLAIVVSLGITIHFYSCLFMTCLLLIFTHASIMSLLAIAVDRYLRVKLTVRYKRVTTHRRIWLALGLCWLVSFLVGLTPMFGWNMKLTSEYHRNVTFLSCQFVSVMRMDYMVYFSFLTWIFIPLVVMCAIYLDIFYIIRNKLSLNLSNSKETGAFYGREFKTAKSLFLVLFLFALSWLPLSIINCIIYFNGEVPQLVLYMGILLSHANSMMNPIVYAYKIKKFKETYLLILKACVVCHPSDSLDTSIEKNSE
In words: Displacement of [3H]NECA from human adenosine A3 receptor expressed in CHO cells. The class given is cell-based. In a few lines: as §1

The species named for assay [4] is Homo sapiens. The assay can be described thus: Selectivity index, ratio for human adenosine A2A receptor to human adenosine A2B receptor.
The species named for assay [5] is Homo sapiens. The assay can be described thus: Selectivity index, ratio for human adenosine A3 receptor to human adenosine A2B receptor.
For assay [6], the species on record is Homo sapiens. The assay can be described thus: Selectivity index, ratio for human adenosine A1 receptor to human adenosine A2B receptor.
Assay [7] deals with T6, Adenosine receptor A1 (Homo sapiens) (UniProt P30542).
T6 sequence (whole entry): T3 sequence (P30542 whole entry)
The assay can be described thus: Displacement of [3H]DPCPX from human adenosine A1 receptor expressed in CHO cells at 1 uM. The assay is classed as cell-based. In outline: as §1

Assay [8] concerns the target T7, Adenosine receptor A3 (Homo sapiens) (UniProt P0DMS8).
T7 sequence (whole entry): T5 sequence (P0DMS8 whole entry)
In words: Displacement of [3H]NECA from human adenosine A3 receptor expressed in CHO cells at 1 uM. The class given is cell-based. In outline: as §1

Assay [9] in a line: Antagonist activity at adenosine A2B receptor in guinea pig thoracic aorta smooth muscle. The assay is classed as functional, tissue-based, Cavia porcellus. In a few lines:
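Isolated guinea pig thoracic aorta smooth muscle (A2B). Cumulative NECA concentration–response curves were run without and with antagonist. Antagonism is read as a parallel rightward shift with no loss of maximum, and reported as pA2.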

Assay [10] concerns the target Adenosine receptor A2a (Rattus norvegicus, UniProt P30543). In words: Antagonist activity at adenosine A2A receptor in Sprague-Dawley rat aorta smooth muscle. To be noted: read-out: pA2 (converted). The assay is classed as functional, tissue-based. In outline:
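Isolated aorta from male Sprague–Dawley rats (200–250 g) for A2A receptors. Cumulative NECA agonist concentration–response curves were run without and with antagonist, and antagonist potency is given as pA2.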

Assay [11] has as its target T2, Adenosine receptor A2a. In words: Antagonist activity at human adenosine A2A receptor expressed in CHO cells by cAMP assay. The class given is functional, cell-based. In outline: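 cAMP assay in CHO cells transfected with human A2A receptor. Cumulative NECA concentration–response curves were run alone and with antagonist, and potency is expressed as pA2.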
For orientation: cAMP levels reflect the balance of adenylyl cyclase and phosphodiesterase activity.

Assay [12] has as its target T1, Adenosine receptor A2b (Homo sapiens). In words: Antagonist activity at human adenosine A2B receptor expressed in HEK293 cells by cAMP assay. The assay is classed as functional, cell-based. In outline:
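cAMP assay in HEK-293 cells with endogenous human A2B receptor expression. NECA cumulative concentration–response curves were run in the absence and presence of antagonist, and the parallel rightward shift gives pA2.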

Structures are written as SMILES. Where only a bound is given, the exact number is not on record here.

By Ki is commonly meant the dissociation constant of the complex between target and ligand, obtained from inhibition or displacement. As a reminder, the pA2 is a measure of antagonist potency on a negative log scale. A low value points to lower antagonist potency.

T2 sequence (P29274 whole entry): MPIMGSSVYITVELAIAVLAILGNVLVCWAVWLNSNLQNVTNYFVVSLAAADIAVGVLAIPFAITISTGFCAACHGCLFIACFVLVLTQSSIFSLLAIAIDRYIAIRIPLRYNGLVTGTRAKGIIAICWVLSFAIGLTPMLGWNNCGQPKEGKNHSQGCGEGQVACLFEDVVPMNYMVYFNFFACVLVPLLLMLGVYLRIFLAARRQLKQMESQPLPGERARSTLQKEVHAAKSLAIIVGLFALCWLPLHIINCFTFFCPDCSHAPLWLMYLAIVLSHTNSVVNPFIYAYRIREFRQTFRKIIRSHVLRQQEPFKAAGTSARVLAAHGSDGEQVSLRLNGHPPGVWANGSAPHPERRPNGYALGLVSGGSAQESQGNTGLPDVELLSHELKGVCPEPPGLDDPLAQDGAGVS
Adenosine receptor A2a (Rattus norvegicus, UniProt P30543), sequence (P30543 whole entry): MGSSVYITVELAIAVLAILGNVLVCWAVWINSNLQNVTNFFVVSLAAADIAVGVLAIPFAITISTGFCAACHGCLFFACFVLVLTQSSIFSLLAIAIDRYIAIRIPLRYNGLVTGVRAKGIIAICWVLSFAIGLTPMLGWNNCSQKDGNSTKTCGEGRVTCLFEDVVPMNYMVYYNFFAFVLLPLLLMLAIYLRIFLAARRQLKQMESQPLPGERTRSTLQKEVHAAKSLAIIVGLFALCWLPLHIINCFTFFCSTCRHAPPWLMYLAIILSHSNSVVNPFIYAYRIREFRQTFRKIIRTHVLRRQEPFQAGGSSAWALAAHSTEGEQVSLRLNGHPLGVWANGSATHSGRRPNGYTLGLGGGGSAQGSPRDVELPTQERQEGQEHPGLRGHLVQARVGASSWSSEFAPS

For `O=C(COc1ccc(-c2cc3c([nH]2)c(=O)n(CC(F)(F)F)c(=O)n3CC(F)(F)F)cc1)N1CCN(c2ccccc2)CC1`, the results for the Activity (in assay [1]; on Adenosine receptor A2a [2]) were 32% and 3%, respectively.

Regarding `CCCn1c(=O)n(C)c(=O)c2[nH]c(-c3ccc(OCC(=O)N4CCN(c5ccc(C(F)(F)F)cc5)CC4)cc3)cc21`, the inhibitory constant (Ki) on Adenosine receptor A1 is 89.1 nM; at Adenosine receptor A2a [3], 0.324 µM; at Adenosine receptor A2b (read-out: Ki), 2 nM; on Adenosine receptor A3, 2240 nM. The Ratio in the assay filed under Homo sapiens [4] amounted to 158; in the assay filed under Homo sapiens [5] it was 3090; in the assay filed under Homo sapiens [6], 44.

For the compound `COc1ccc(N2CCN(C(=O)COc3ccc(-c4cc5c([nH]4)c(=O)n(C)c(=O)n5C)c(OC)c3)CC2)cc1`, the figures for the Activity (in assay [1]; at Adenosine receptor A2a [2]) were 30% and 1%, respectively.

`Cn1c(=O)c2[nH]c(-c3ccc(OC(C)(C)C(=O)N4CCN(c5nc6cc(Cl)ccc6s5)CC4)cc3)cc2n(C)c1=O`: the Ki at Adenosine receptor A2a [3] was 10 µM; on Adenosine receptor A2b (read-out: Ki), 11 nM. For the same compound, the Ratio in the assay filed under Homo sapiens [4] was 912; in the assay listed under Homo sapiens [5], above 100; in the assay filed under Homo sapiens [6], above 100. The Activity in assay [7] was found to be 8%; in assay [8], 18%.

As to `CCCn1c(=O)n(C)c(=O)c2[nH]c(-c3ccc(OC(C)(C)C(=O)N4CCC(c5ccccc5)(c5ccccc5)CC4)cc3)cc21`, the Activity was determined as 35% in assay [1] and 11% at Adenosine receptor A2a [2].

For the compound `Cn1c(=O)c2[nH]c(-c3ccc(OC(C)(C)C(=O)N4CCC(c5ccccc5)(c5ccccc5)CC4)cc3)cc2n(C)c1=O`, the values for the Activity (in assay [1]; on Adenosine receptor A2a [2]) were 34% and 8%, respectively.

Take `CCCn1c(=O)n(C)c(=O)c2[nH]c(-c3ccc(OCC(=O)N4CCC(c5ccccc5)(c5ccccc5)CC4)cc3)cc21`: the inhibitory constant (Ki) on Adenosine receptor A1 was 676 nM; on Adenosine receptor A2a [3], 3.55 µM; at Adenosine receptor A2b (read-out: Ki), 5.5 nM; at Adenosine receptor A2b (read-out: Log Ki (converted)) it was 5.62 nM. Moreover, the Ratio in the assay listed under Homo sapiens [4] was 630; in the assay filed under Homo sapiens [5] it was above 180; in the assay listed under Homo sapiens [6], 120. For the same compound, the Activity in assay [8] was 4%; at Adenosine receptor A2a [11], “Dose-dependent effect”; in [12] it was “Dose-dependent effect”. Also, the pA2 in assay [9] stood at 8. Also, the Kb at Adenosine receptor A2a [10] was 7.94 µM.

The record behind these values is ChEMBL document CHEMBL1143979, “1-, 3- and 8-substituted-9-deazaxanthines as potent and selective antagonists at the human A2B adenosine receptor” (Bioorg Med Chem, 2008).
